In PubChem BioAssay:
Inconclusive results are not listed.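 The calls were made as follows, unless noted: active = growth inhibition above 25% in both replicates, a cutoff set 3 SD above the mean; inconclusive = above 25% in only one replicate; inactive = the rest.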

Legend:
[1] = OD615 S. cerevisiae growth inhibition, permissive medium, pilot counter-assay, permissive growth control for S. cerevisiae lifespan shortening project (AID 705); details: OD615, 24 h, at 10 µM, hits give high values
Procedure, shortened: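 System: S. cerevisiae with engineered DeaD lifespan system / Measured by: absorbance (optical density) at 615 nm / Read-out: reduction in yeast growth (OD615) / Times: 4 h cell pre-growth, 24 h exposure at 30 °C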

[2] = Restrictive medium S. cerevisiae growth inhibition, OD615, pilot screen of yeast lifespan reduction project, restrictive growth control (AID 706;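 active = growth inhibition above a set limit, 3 SD over mean compound inhibition, in both replicates, cut at about 43% in these data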;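 also: modified DeaD lifespan yeast strain shifted to restrictive glucose medium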); details: OD615, 48 h, at 10 µM, hits give high values
Procedure, shortened: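 System: Engineered S. cerevisiae DeaD strain | Buffer or medium: Glucose-based CSMM-D restrictive medium | Schedule: 4 h pre-incubation, 48 h exposure at 30 °C | Technique: Optical density at 615 nm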

[3] = viability gain of MRP-1-high H69AR cells under doxorubicin, pilot screen, MRP-1 activator project, CellTiter-Glo, duplicate (AID 807;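 active = viability increase at or above a cutoff of the median across tested compounds plus 3 SD, cut at about 8.5% in these data, passing the limit was not always enough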;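 also: compound pretreatment 18-22 h then 72 h combined with doxorubicin; 0% = doxorubicin alone and 100% = vehicle without doxorubicin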); details: H69AR viability with doxorubicin, CellTiter-Glo luminescence; at 10 µM; hits give high values
[4] = growth suppression of beta-catenin knockout HCT116, pilot screen, human colon tumor cells (AID 823;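 active = cell viability at or below a set limit in both duplicate runs, the limit being the all-compound median minus 4 SD, cut at about 23% in these data, passing the limit was not always enough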;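 also: 0% = wells killed by 20 µM Hyamine and 100% = untreated DMSO cell wells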); details: CellTiter-Glo, 60 h, at 10 µM, hits give low values
[5] = growth suppression of PTEN-deleted HCT116, pilot screen, cell-based, HCT116 clonal line, CellTiter-Glo (AID 824;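 active = viability at or below 27.92% in each of two runs, the all-compound median minus 4 SD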;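 also: 0% = 20 µM Hyamine control and 100% = vehicle cell control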); details: 60 h, at 10 µM, hits give low values
[6] = inhibitors of the yeast RAM network, pilot screen, dse1pr::URA3 reporter, 5-FOA selection (AID 869;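 active = inhibition over a set limit, the all-compound mean plus 3 SD, in both replicate runs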;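 also: 0% = DMSO wells with no growth and 100% = 10 µM 1-NA-PP1 with full growth; RAM network block rescues cells from 5-FOA so hits raise OD615 growth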); details: S. cerevisiae dse1pr::URA3 5-FOA growth, OD615, 2 d; at 10 µM; hits give high values; strain carries analog-sensitive mutant Cbk1 kinase
[7] = RAM signaling pathway blockade in yeast – S. cerevisiae, Pdr1DBD-CYC8 efflux-inhibited sensitized strain, primary screen (AID 1298;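 active = RAM network inhibition above 8.4% in each of two replicates, 3 SD over the compound average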;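 also: 0% = DMSO untreated cells without growth and 100% = 10 µM 1-NA-PP1 full growth; higher means more yeast growth rescued from 5-FOA killing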); details: S. cerevisiae cbk1-as DSE1-URA3 strain, 5-FOA growth OD615, 2 d; at 50 µM; hits give high values

O=C(COC(=O)c1ccccc1Oc1ccccc1)NCc1ccco1
inactive: growth inhibition [1] -7.67% | growth inhibition [2] -3.48% | viability increase [3] -6.02% | viability [4] 61.6% | viability [5] 67.1% | inhibition [6] 2.41% | RAM network inhibition [7] 2.24%

O=C(OCN1C(=O)c2ccccc2C1=O)c1cccs1
inactive: growth inhibition [1] -2.01% | growth inhibition [2] -11.2% | viability increase [3] -0.64% | viability [4] 94.7% | viability [5] 96.5% | inhibition [6] 1.2% | RAM network inhibition [7] 1.51%

COc1cc(NC(=O)C2CCC(CNc3c(N4CCCCC4)c(=O)c3=O)CC2)cc(OC)c1 (configuration not stated)
inactive: growth inhibition [1] 0.52% | growth inhibition [2] -2.35% | viability increase [3] -0.71% | viability [4] 95.2% | viability [5] 95.9% | inhibition [6] 1.79% | RAM network inhibition [7] 5.55%

Cc1cc(Nc2ccc(Br)cc2)n2nc(C)nc2n1
inactive: growth inhibition [1] -14% | growth inhibition [2] -2.33% | viability increase [3] -2.63% | viability [4] 96.2% | viability [5] 88.3% | inhibition [6] 2.85% | RAM network inhibition [7] 4.46%

COc1ccc(-c2nnc3ccc(SCC(=O)N4CCCC4)nn23)cc1
inactive: growth inhibition [1] 3.94% | growth inhibition [2] 1.08% | viability increase [3] -4.23% | viability [4] 101% | viability [5] 99.5% | inhibition [6] 1.44% | RAM network inhibition [7] 0.16%

CC(=O)Nc1cc2ccc(OC(C)=O)cc2oc1=O
inactive: growth inhibition [1] -15.3% | growth inhibition [2] -13.9% | viability increase [3] -4.23% | viability [4] 107% | viability [5] 93.8% | inhibition [6] 1.62% | RAM network inhibition [7] 0.82%

CCC(C)NC(=O)C1CCN(C(=O)c2ccccc2)CC1 (configuration not stated)
inactive: growth inhibition [1] -3.49% | growth inhibition [2] -5.37% | viability increase [3] 0.74% | viability [4] 102% | viability [5] 98.2% | inhibition [6] 1.18% | RAM network inhibition [7] 1.87%

Cc1ccc(-n2c(SCC(=O)Nc3cc(C)on3)nc3c(c2=O)SC(C)C3)cc1 (configuration not stated)
inactive: growth inhibition [1] -1.77% | growth inhibition [2] -14.4% | viability increase [3] -2.56% | viability [4] 87.5% | viability [5] 88.4% | inhibition [6] 0.5% | RAM network inhibition [7] 2.13%

OC(CN1c2ccccc2Sc2ccccc21)Cn1nnc2ccccc21 (configuration not stated)
inactive: growth inhibition [1] -4.44% | growth inhibition [2] -9.12% | viability increase [3] -6.85% | viability [4] 72% | viability [5] 66.2% | inhibition [6] 1.69% | RAM network inhibition [7] 10.2%

COCc1cc(=O)n2[nH]c(-c3cccc(Br)c3)cc2n1
inactive: growth inhibition [1] -25.1% | growth inhibition [2] -16.1% | viability increase [3] -2.23% | viability [4] 92.9% | viability [5] 86.7% | inhibition [6] 0.76% | RAM network inhibition [7] 5.82%

Cc1cc2cc(CNC(=O)c3ccc(Br)o3)ccc2[nH]1
inactive: growth inhibition [1] -6.49% | growth inhibition [2] -9.17% | viability increase [3] -1.33% | viability [4] 86.5% | viability [5] 85.1% | inhibition [6] 3.64% | RAM network inhibition [7] 8.22%

Cn1c(CNC(=O)c2ccc(F)cc2)nc2ccccc21
inactive: growth inhibition [1] -0.44% | growth inhibition [2] -5.71% | viability increase [3] -2.48% | viability [4] 99.5% | viability [5] 102% | inhibition [6] 0.325% | RAM network inhibition [7] 3.67%

c1ccc(N2CCOCC2)c(Nc2nc3ccccc3n3cnnc23)c1
inactive: growth inhibition [1] -8.77% | growth inhibition [2] -1.25% | viability increase [3] -2.57% | viability [4] 66.3% | viability [5] 49.1% | inhibition [6] 1.02% | RAM network inhibition [7] 9.05%

O=C(CCNS(=O)(=O)c1cccc2nsnc12)NCCc1ccccc1
inactive: growth inhibition [1] 3.27% | growth inhibition [2] -1.99% | viability increase [3] -1.34% | viability [4] 105% | viability [5] 97.6% | inhibition [6] 0.11% | RAM network inhibition [7] 1.2%

COc1cc2c(cc1OC)C(c1ccco1)CC(=O)N2 (configuration not stated)
inactive: growth inhibition [1] -6.61% | growth inhibition [2] -1.62% | viability increase [3] -2.43% | viability [4] 101% | viability [5] 101% | inhibition [6] 1.06% | RAM network inhibition [7] 3.34%

COC(=O)CCSCC(=O)Nc1nnc(C)s1
inactive: growth inhibition [1] 3.46% | growth inhibition [2] -7.57% | viability increase [3] -0.31% | viability [4] 108% | viability [5] 93.1% | inhibition [6] 3.05% | RAM network inhibition [7] 0.66%

CC1(C)C(=O)OC(C(=O)c2ccccc2)C(C)(C)C1=O (configuration not stated)
inactive: growth inhibition [1] -7.95% | growth inhibition [2] -6.81% | viability increase [3] 0.07% | viability [4] 105% | viability [5] 94.8% | inhibition [6] 0.83% | RAM network inhibition [7] 2.22%

CC(=O)Nc1nc(CC(=O)c2ccccc2)cs1
inactive: growth inhibition [1] -2.4% | growth inhibition [2] -4.14% | viability increase [3] -0.56% | viability [4] 102% | viability [5] 98.9% | inhibition [6] 1.15% | RAM network inhibition [7] 0.47%

COc1ccc(N2C(=O)CCC(C(=O)Nc3ccccn3)C2c2ccc(OC)c(OC)c2)cc1 (configuration not stated)
inactive: growth inhibition [1] 0.15% | growth inhibition [2] -9.93% | viability increase [3] -0.12% | viability [4] 96.2% | viability [5] 96.9% | inhibition [6] 1.64% | RAM network inhibition [7] 0.04%

Cc1cc(NC(=O)CSc2nc3c([nH]c4ccccc43)c(=O)n2-c2cccc(C(F)(F)F)c2)no1
inactive: growth inhibition [1] -8.72% | growth inhibition [2] -3.21% | viability increase [3] -4.01% | viability [4] 75.1% | viability [5] 66.7% | inhibition [6] 2.41% | RAM network inhibition [7] 1.08%

COc1ccc2[nH]cc(CCNC(=O)C3CCCNC3=O)c2c1 (configuration not stated)
inactive: growth inhibition [1] -14.6% | growth inhibition [2] -16.5% | viability increase [3] -1.57% | viability [4] 104% | viability [5] 102% | inhibition [6] 0.15% | RAM network inhibition [7] 2.98%

CC(=O)c1cccc(NC(=O)c2cc3ccccn3n2)c1
inactive: growth inhibition [1] -5.62% | growth inhibition [2] 4.32% | viability increase [3] -2.31% | viability [4] 99% | viability [5] 95.8% | inhibition [6] 0.705% | RAM network inhibition [7] -0.31%

O=S(=O)(NC1c2cccc3cccc(c23)C1N1CCNCC1)c1ccccc1 (configuration not stated)
inactive: growth inhibition [1] -10.4% | growth inhibition [2] -14.2% | viability increase [3] -5.27% | viability [4] 68% | viability [5] 74.8% | inhibition [6] 1.62% | RAM network inhibition [7] 2.72%

O=C(Nc1ccccc1Cl)c1ccc(S(=O)(=O)N2CCOCC2)cc1
inactive: growth inhibition [1] -11.5% | growth inhibition [2] -7.41% | viability increase [3] -0.1% | viability [4] 111% | viability [5] 99.4% | inhibition [6] 0.585% | RAM network inhibition [7] 2.05%

CCSc1nc2c(c(=O)[nH]1)C(C(C)C)C(C#N)=C(N)O2 (configuration not stated)
inactive: growth inhibition [1] -20.5% | growth inhibition [2] -13% | viability increase [3] -2.8% | viability [4] 106% | viability [5] 98.9% | inhibition [6] 0.63% | RAM network inhibition [7] 2.73%

COCCNC(=O)Cn1cnc2sc(C)c(S(=O)(=O)N3CCC(C)CC3)c2c1=O
inactive: growth inhibition [1] -5.23% | growth inhibition [2] -3.64% | viability increase [3] 0.05% | viability [4] 100% | viability [5] 100% | inhibition [6] 1.68% | RAM network inhibition [7] 5.34%

CCn1c(C2CC(=O)N(c3cc(C)cc(C)c3)C2)nc2ccccc21 (configuration not stated)
inactive: growth inhibition [1] -6.28% | growth inhibition [2] -7% | viability increase [3] -4.36% | viability [4] 87% | viability [5] 85% | inhibition [6] 1.13% | RAM network inhibition [7] 4.85%

COC(=O)C1CCCN1C(C(=O)NC1CCCCC1)c1ccc(Cl)cc1 (configuration not stated)
inactive: growth inhibition [1] -15.1% | growth inhibition [2] -2.47% | viability increase [3] 1.72% | viability [4] 82.7% | viability [5] 74.9% | inhibition [6] 0.02% | RAM network inhibition [7] 2.27%

N#CC(c1nc2ccccc2nc1N1CCCC1)S(=O)(=O)c1ccccc1 (configuration not stated)
inactive: growth inhibition [1] -17.2% | growth inhibition [2] -3.85% | viability increase [3] -4.56% | viability [4] 81.9% | viability [5] 84.5% | inhibition [6] 0.815% | RAM network inhibition [7] 5.73%

Cc1ccc(-c2nnc3n2N=C(c2ccc(Br)cc2)CS3)cc1
inactive: growth inhibition [1] 1.27% | growth inhibition [2] 15.8% | viability increase [3] -2.58% | viability [4] 102% | viability [5] 90.5% | inhibition [6] 2.41% | RAM network inhibition [7] 4.62%

COc1ccc(N2Cc3cccc(C(=O)N4CCN(C(=O)c5ccco5)CC4)c3C2=O)cc1
inactive: growth inhibition [1] 3.88% | growth inhibition [2] 11.3% | viability increase [3] -1.86% | viability [4] 99.3% | viability [5] 91% | inhibition [6] 2.62% | RAM network inhibition [7] 3.36%

O=C(NCCc1ccccc1)c1ccc2c(c1)N(Cc1ccccc1)C(=O)CS2=O (configuration not stated)
inactive: growth inhibition [1] 0.9% | growth inhibition [2] -2.98% | viability increase [3] 0.8% | viability [4] 96.3% | viability [5] 88.7% | inhibition [6] 0.2% | RAM network inhibition [7] 3.6%

CC(=O)N1CSCC1C(=O)N1CCN(c2ccc(N3CCOCC3)nn2)CC1 (configuration not stated)
inactive: growth inhibition [1] 5.2% | growth inhibition [2] 12.4% | viability increase [3] -0.66% | viability [4] 103% | viability [5] 95.1% | inhibition [6] 1.55% | RAM network inhibition [7] 0.26%

Cn1c2ccc(CC(=O)O)cc2c2cc(CC(=O)O)ccc21
inactive: growth inhibition [1] 1.85% | growth inhibition [2] -12.4% | viability increase [3] -3.54% | viability [4] 96.8% | viability [5] 89.7% | inhibition [6] 1.1% | RAM network inhibition [7] 0.98%

O=C1C(O)CC2c3ccccc3CC3(CCCC3)N12 (configuration not stated)
inactive: growth inhibition [1] -14.1% | growth inhibition [2] -11.3% | viability increase [3] -0.65% | viability [4] 99.4% | viability [5] 90.4% | inhibition [6] 0.65% | RAM network inhibition [7] 8.18%

CC(C)CC1(C(=O)O)NC(c2ccccc2O)C2C(=O)N(C(C)C)C(=O)C21 (configuration not stated)
inactive: growth inhibition [1] 3.45% | growth inhibition [2] 3.48% | viability increase [3] -0.07% | viability [4] 102% | viability [5] 99.3% | inhibition [6] 1.27% | RAM network inhibition [7] 3.59%
